A selection: hits, their analogues and other compounds. The true share with any hit is near 2.1%.
HTR2A ag: activates the mouse 5-HT2A serotonin receptor. CHO-K1 mHTR2A beta-arrestin complementation, luminescence; percent of 30 µM serotonin response. activation, % at 7.6 µM. 360,000 compounds, 0.66% hits. AID 624169;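 active = activation above a run cutoff, the mean activation of all tested compounds plus 3 SD, cut at about 14% in these data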;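 note: 0% = plate median of compound wells and 100% = 30 µM serotonin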
Target sequence (P35363 whole entry, looked up): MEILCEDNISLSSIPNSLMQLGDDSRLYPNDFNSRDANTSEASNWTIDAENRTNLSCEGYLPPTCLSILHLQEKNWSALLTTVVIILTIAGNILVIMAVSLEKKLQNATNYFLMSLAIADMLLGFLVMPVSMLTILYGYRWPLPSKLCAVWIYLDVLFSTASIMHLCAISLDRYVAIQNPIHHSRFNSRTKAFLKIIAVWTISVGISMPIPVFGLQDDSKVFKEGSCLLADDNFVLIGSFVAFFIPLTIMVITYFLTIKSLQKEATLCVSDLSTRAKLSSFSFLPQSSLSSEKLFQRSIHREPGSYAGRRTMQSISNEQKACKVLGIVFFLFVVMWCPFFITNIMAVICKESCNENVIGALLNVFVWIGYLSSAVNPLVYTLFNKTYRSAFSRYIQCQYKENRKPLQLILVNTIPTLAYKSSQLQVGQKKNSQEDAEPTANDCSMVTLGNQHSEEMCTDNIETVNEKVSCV
CXCR6 inh: inhibitors of human CXCR6 receptor. O00574. inhibition, % at 20 µM. 360,000 compounds, 0.36% hits. CHO-K1 PathHunter CXCR6 beta-arrestin, luminescence. AID 602244; in the data active = inhibition above about 34%, passing the limit was not always enough;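 note: antagonist mode with CXCL16 agonist at 10 nM final; 0% = 10 nM CXCL16 with DMSO and 100% = unstimulated wells without agonist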
EBI2 block: EBI2 (human) antagonism. P32249. EBI2 beta-arrestin recruitment, luminescence, 7a,25-OHC stimulated. inhibition, % at 5 µM. 360,000 compounds, 0.81% hits. AID 651636; in the data active = inhibition above about 38%;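 note: enzyme fragment complementation signal reports receptor beta-arrestin coupling in cells; 0% = agonist plus DMSO wells and 100% = wells without agonist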
APJ agonist: APJ receptor agonism; 330,000 compounds, 0.11% hits; CHO-K1 APJ PathHunter beta-arrestin, luminescence; 0% DMSO wells, 100% apelin; P35414; activation, % at 20 µM;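 active = activation more than six SD over the plate average, tested at 20 µM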;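 note: 0% = DMSO alone and 100% = apelin-13 at 10 nM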
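system = engineered CHO-K1 APJ arrestin reporter cells | input = 1000 cells per well | timing = overnight seeding, 90 min compound at 25 °C, 1 h detection | measured by = enzyme-fragment complementation luminescence | read-out = beta-arrestin recruitment to APJ as agonist activity, luminescent signal | control set = negative DMSO alone, positive Apelin-13 at 10 nM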
CCR6 antagonist: antagonists of human CCR6 receptor; P51684; CHO-K1 CCR6 PathHunter beta-arrestin, luminescence, CCL20-stimulated; inhibition, % at 20 µM; 340,000 compounds, 0.49% hits;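 active = compounds whose inhibition of the agonist-driven luminescence signal at 20 µM reaches about 50%, limit read from the data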;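 note: cells stimulated with CCL20 at 14 nM final; plate controls were DMSO with CCL20 for no effect and DMSO without agonist for full effect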
APJ antag: APJ receptor antagonism | 330,000 compounds, 0.32% hits | inhibition, % at 20 µM | CHO-K1 APJ beta-arrestin complementation, luminescence | AID 2521;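 active = inhibition above about 40% at 20 µM, limit read from the data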;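 note: cells challenged with 10 nM apelin-13 agonist together with compound; plate controls were apelin-13 plus DMSO wells for no effect and DMSO wells lacking apelin-13 for full effect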
EBI2 conf: confirmation of human EBI2 receptor antagonists; shares compounds with EBI2 block; EBI2 beta-arrestin luminescence, 7a,25-OHC antagonism; inhibition, % at 5 µM; 2,400 compounds, 29% hits; AID 651997;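 active = inhibition of at least 50%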
EBI2 ag: counter-screen for EBI2 antagonists: EBI2 agonist activity; EBI2-expressing cells, agonist mode, luminescence, 60 min; 0% vehicle, 100% 7α,25-dihydroxycholesterol control; activation, % at 5 µM; shares compounds with EBI2 block; AID 652000; 2,400 tested, under 10 active;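 active = activation of at least 50%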
bGal cs: beta-galactosidase inhibition counter-screen; shares compounds with EBI2 block; purified beta-galactosidase, luminescent Galacton Star, 15 min; inhibition, % at 5 µM; 2,400 compounds, 1% hits; AID 652176;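 active = replicate-average signal at least 3 plate SD below neutral wells, shown as high inhibition, flagging enzyme-inhibiting false positives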;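 note: 0% = DMSO wells with enzyme and 100% = wells lacking enzyme; higher means stronger loss of beta-gal luminescence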
* marks the source's active call; other numbers are inactive results.

`COc1cccc(/C=C/C(=O)N2CCN(c3ccccn3)CC2)c1` gave HTR2A ag -3.6, CXCR6 inh 1.4, EBI2 block 74.9*, APJ agonist -6.8, CCR6 antagonist 8.0, APJ antag 0.4, EBI2 conf 48.3, EBI2 ag -0.8 and bGal cs -13.2.
O=C(c1cc2c(s1)-c1ccccc1OC2)N1CCN(c2ccccn2)CC1 was read as HTR2A ag -1.0, CXCR6 inh 2.7, EBI2 block 44.7*, APJ agonist -3.4, CCR6 antagonist 13.8, APJ antag -54.8, EBI2 conf 33.8, EBI2 ag 0.0 and bGal cs -7.1.
CCN1CCN(C(=O)/C=C/c2ccc(C(C)C)cc2)CC1 was read as HTR2A ag -7.9, CXCR6 inh -1.4, EBI2 block 92.7*, APJ agonist -5.4, CCR6 antagonist 8.3, APJ antag -8.4, EBI2 conf 86.6*, EBI2 ag 0.3 and bGal cs 2.6.
`O=C(COC(=O)/C=C/c1ccc(OC(F)F)cc1)NC(=O)NCc1ccccc1` gave HTR2A ag -4.8, CXCR6 inh 1.8, EBI2 block 49.9*, APJ agonist 0.8, CCR6 antagonist -7.6, APJ antag 0.8, EBI2 conf 4.8, EBI2 ag 1.4 and bGal cs -0.5.
For CCOC(=O)c1ccc(S(=O)(=O)N2CCN(C(=O)c3cc4ccccc4o3)CC2)cc1 the results were HTR2A ag 1.7, CXCR6 inh -1.7, EBI2 block 91.4*, APJ agonist 1.7, CCR6 antagonist 14.4, APJ antag 7.1, EBI2 conf 58.6*, EBI2 ag 0.2 and bGal cs 1.6.
`Cc1ccc2oc(=O)c3cnn(CC(=O)N(CCN(C)C)Cc4ccco4)c3c2c1` gave HTR2A ag 7.5, CXCR6 inh 3.4, EBI2 block 30.7, APJ agonist -4.5, CCR6 antagonist -7.4 and APJ antag 18.5.
`O=C(CSc1nc2ccc(Nc3nc(N4CCOCC4)nc(N4CCOCC4)n3)cc2s1)Nc1ccccc1Cl` gave HTR2A ag 7.1, CXCR6 inh -6.4, EBI2 block 9.5, APJ agonist 2.7, CCR6 antagonist -2.5 and APJ antag -30.1.
`OCCCNc1ncnc2c1ncn2[C@H]1CN(Cc2ccncc2)C[C@@H](CO)O1` gave HTR2A ag 2.1, CXCR6 inh -3.2 and EBI2 block -4.0.
Screening O=C(O)CC(O)(CC(=O)O)C(=O)O returned HTR2A ag -2.4, CXCR6 inh 0.5, EBI2 block -0.4, APJ agonist -2.5, CCR6 antagonist 5.6 and APJ antag -57.4.
For C/C=C/CSc1nc2c(c(=O)[nH]c(=O)n2C)n1C(C)C the results were HTR2A ag -2.7, CXCR6 inh 1.0, EBI2 block 3.3, APJ agonist 1.0, CCR6 antagonist -9.5 and APJ antag -3.0.
Screening O=C(c1cc2ccccc2o1)N1CCN(S(=O)(=O)c2ccc(F)c(F)c2F)CC1 returned HTR2A ag 1.7, CXCR6 inh 8.4, EBI2 block 88.8*, APJ agonist -3.3, CCR6 antagonist 1.2, APJ antag -8.9, EBI2 conf 71.2*, EBI2 ag 1.3 and bGal cs 2.8.
C[C@@H]1CCCCO[C@H](CN(C)S(=O)(=O)c2cccs2)[C@H](C)CN([C@@H](C)CO)C(=O)c2cc(NC(=O)NC3CCCCC3)ccc2O1 was read as HTR2A ag -4.4, CXCR6 inh 15.3 and EBI2 block -0.7.
